Among the data in ChEMBL document CHEMBL1158477, “Synthesis, in vivo evaluation, and molecular modeling studies of new pyrazolo[5,1-c][1,2,4]benzotriazine 5-oxide derivatives. Identification of a bifunctional hydrogen bond area related to the inverse agonism” (J Med Chem, 2009) are Activity and Ki values, retold here.

Active and inactive are the calls of the source. The rule behind the calls is not given here.

Experiment [1] relates to Mus musculus. Description: Effect on spontaneous motility in CD1 albino mouse assessed as number of movement on plane board at 30 mg/kg, po after 30 mins by hole-board test. Type of experiment: functional. Put shortly: (§1)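 Hole-board test in male CD-1 mice: animals placed singly on the board and allowed to explore panel and holes. Test run 30 min after po dosing in 1% CMC (10 mL/kg). Hole entries (curiosity) and plane movements (spontaneous motility) counted; 10 mice per group, compared with CMC controls.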

Experiment [2] deals with Mus musculus. Description: Anxiolytic activity in CD1 albino mouse at 30 mg/kg, po after 30 mins by light/dark box test in presence of flumazenil. Further details: dose 30 mg/kg. In kind it is functional, organism-based. The essentials:
(§2)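 Light/dark box in male CD-1 mice. Test substance given po in 1% CMC 30 min before the test, with flumazenil 100 mg/kg ip (saline) co-treatment. Transfers between compartments and time in the lit side recorded. Mean ± SEM of 15-20 mice.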

For experiment [3], the system named is Mus musculus. Description: Effect on ethanol-induced sleeping time in CD1 albino mouse assessed as increase in duration of loss of righting reflex at 3 mg/kg, po preincubated 30 mins before ethanol challenge. In kind it is functional, organism-based. Further details: dose 3 mg/kg.
In experiment [4] the test system is Mus musculus. Description: Effect on motor coordination in CD1 albino mouse assessed as number of falls form rotarod at 3 mg/kg, po administered 60 mins before test measured for 30 seconds after 30 mins of drug infusion by rotarod test. Type of experiment: functional. Put shortly: (§3)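 Rota-rod in male CD-1 mice with a pretest. Test substance given po in 1% CMC; falls from the rotating rod counted over 30 s, assessed 30 min after treatment.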
In general terms: Falling from the rotarod earlier than controls is read as motor impairment.

Experiment [5] has as its system Mus musculus. Description: Anxiolytic activity in CD1 albino mouse at 30 mg/kg, po after 30 mins by light/dark box test. Type of experiment: functional, organism-based. Further details: dose 30 mg/kg. Put shortly: (§4)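 Male CD-1 mice (22-24 g) given test substance po in 1% CMC (10 mL/kg), tested 30 min later in a light/dark box. Transfers between compartments and time spent in the illuminated side were measured. Values are mean ± SEM of 15-20 mice; compared with controls.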

For experiment [6], the system named is Mus musculus. Put plainly: Effect on learning and memory process in CD1 albino mouse assessed as improvement in retention latency at 10 mg/kg, po after 24 hrs by passive avoidance test. Type of experiment: functional, organism-based. Further details: dose 10 mg/kg. Put shortly:
(§5)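 Step-through passive avoidance in a two-compartment box (lit and dark compartments joined by a guillotine door). Male CD-1 mice dosed po (1% CMC) 30 min before training; retention tested 24 h later. Training and retention latencies recorded; mean ± SEM of 15-20 mice versus controls.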

In experiment [7] the test system is Mus musculus. Description: Anticonvulsant activity against pentylenetetrazole-induced shock in CD1 albino mouse assessed as shock latency at 10 mg/kg, po preincubated for 30 mins before pentylenetetrazole challenge measured for 30 mins (RVb=253.1 +/- 13 seconds). Type of experiment: functional.
The test system of experiment [8] is Mus musculus. Put plainly: Anxiolytic activity in CD1 albino mouse at 10 mg/kg, po after 30 mins by light/dark box test. Further details: dose 10 mg/kg. In kind it is functional, organism-based. Put shortly:
as §4

In experiment [9] the test system is Mus musculus. Put plainly: Anticonvulsant activity against pentylenetetrazole-induced convulsions in CD1 albino mouse assessed as convulsion latency at 3 mg/kg, po preincubated for 30 mins before pentylenetetrazole challenge measured for 30 mins (RVb=599 +/- 37.6 seconds). In kind it is functional.
In experiment [10] the test system is Mus musculus. Put plainly: Effect on spontaneous motility in CD1 albino mouse assessed as number of movement on plane board at 10 mg/kg, po after 30 mins by hole-board test. Type of experiment: functional. The essentials:
as §1

For experiment [11], the system named is Mus musculus. Put plainly: Effect on explorative capacity in CD1 albino mouse assessed as curiosity-related number of head plugging activity on hole at 3 mg/kg, po after 30 mins by hole-board test. Type of experiment: functional. Put shortly: as §1
Experiment [12] relates to Mus musculus. Put plainly: Anticonvulsant activity against pentylenetetrazole-induced convulsions in CD1 albino mouse assessed as convulsion latency at 30 mg/kg, po preincubated for 30 mins before pentylenetetrazole challenge measured for 30 mins (RVb=599 +/- 37.6 seconds). In kind it is functional.
The subject of experiment [13] is Mus musculus. Description: Effect on ethanol-induced sleeping time in CD1 albino mouse assessed as reduction in duration of loss of righting reflex at 30 mg/kg, po preincubated 30 mins before ethanol challenge. In kind it is functional, organism-based. Further details: dose 30 mg/kg.
Experiment [14] concerns Mus musculus. Put plainly: Anxiolytic activity in CD1 albino mouse at 10 mg/kg, po after 30 mins by light/dark box test in presence of flumazenil. Type of experiment: functional, organism-based. Further details: dose 10 mg/kg. Put shortly:
as §2

The test system of experiment [15] is Mus musculus. Description: Anticonvulsant activity against pentylenetetrazole-induced convulsions in CD1 albino mouse assessed as convulsion latency at 10 mg/kg, po preincubated for 30 mins before pentylenetetrazole challenge measured for 30 mins (RVb=599 +/- 37.6 seconds). In kind it is functional.
Experiment [16] concerns Mus musculus. Put plainly: Anticonvulsant activity against pentylenetetrazole-induced shock in CD1 albino mouse assessed as shock latency at 30 mg/kg, po preincubated for 30 mins before pentylenetetrazole challenge measured for 30 mins (RVb=253.1 +/- 13 seconds). In kind it is functional.
Experiment [17] deals with Mus musculus. Put plainly: Anxiolytic activity in CD1 albino mouse at 3 mg/kg, po after 30 mins by light/dark box test. Type of experiment: functional, organism-based. Further details: dose 3 mg/kg. Put shortly:
as §4

Experiment [18] in a line: Displacement of [3H]flumazenil from GABAA/Benzodiazepine receptor in bovine brain. Further details: species or system Bos taurus. Put shortly:
(§6)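 Bovine brain membranes; displacement of specific [3H]flumazenil (Ro15-1788) binding. Percent inhibition measured at 10 μM; Ki determined only when inhibition at that concentration exceeded 80%. Ki given as mean ± SEM of five determinations.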
On the technique in general: In a radioligand displacement assay an active substance lowers the binding of a labelled ligand.

In experiment [19] the test system is Mus musculus. Description: Effect on learning and memory process in CD1 albino mouse assessed as improvement in retention latency at 30 mg/kg, po after 24 hrs by passive avoidance test. In kind it is functional, organism-based. Further details: dose 30 mg/kg. Put shortly:
as §5

The test system of experiment [20] is Mus musculus. Put plainly: Effect on spontaneous motility in CD1 albino mouse assessed as number of movement on plane board at 3 mg/kg, po after 30 mins by hole-board test. In kind it is functional. Put shortly: as §1
The test system of experiment [21] is Mus musculus. Put plainly: Anticonvulsant activity against pentylenetetrazole-induced shock in CD1 albino mouse assessed as shock latency at 3 mg/kg, po preincubated for 30 mins before pentylenetetrazole challenge measured for 30 mins (RVb=253.1 +/- 13 seconds). In kind it is functional.
Experiment [22] has as its system Mus musculus. Description: Effect on explorative capacity in CD1 albino mouse assessed as curiosity-related number of head plugging activity on hole at 10 mg/kg, po after 30 mins by hole-board test. In kind it is functional. The essentials: as §1
In experiment [23] the test system is Mus musculus. Put plainly: Effect on motor coordination in CD1 albino mouse assessed as number of falls form rotarod at 10 mg/kg, po […] measured for 30 seconds after 30 mins of dosing by rotarod test. Type of experiment: functional. Put shortly: as §3
Experiment [24] has as its system Mus musculus. Description: Effect on explorative capacity in CD1 albino mouse assessed as curiosity-related number of head plugging activity on hole at 30 mg/kg, po after 30 mins by hole-board test. In kind it is functional. The essentials: as §1
In experiment [25] the test system is Mus musculus. Put plainly: Effect on motor coordination in CD1 albino mouse assessed as number of falls form rotarod at 30 mg/kg, po […] measured for 30 seconds after 30 mins of drug infusion by rotarod test. In kind it is functional. Put shortly:
as §3

The species named for a further experiment is Bos taurus. Put plainly: Displacement of [3H]flumazenil from GABAA/Benzodiazepine receptor in bovine brain at 10 uM. The essentials: as §6
Experiment [26] concerns Mus musculus. Put plainly: Effect on ethanol-induced sleeping time in CD1 albino mouse assessed as increase in duration of loss of righting reflex at 10 mg/kg, po preincubated 30 mins before ethanol challenge. In kind it is functional, organism-based. Further details: dose 10 mg/kg.
Experiment [27] relates to Mus musculus. Description: Anticonvulsant activity against pentylenetetrazole-induced convulsions in CD1 albino mouse assessed as absence of convulsions at 1 mg/kg, ip preincubated for 30 mins before pentylenetetrazole challenge measured for 30 mins. In kind it is functional, organism-based. Further details: dose 1 mg/kg. Put shortly: (§7)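 Male CD-1 mice (22-24 g), drug in isotonic saline given ip; PTZ 90 mg/kg sc injected 30 min after drug. Occurrence of clonic generalized convulsions noted over 30 min, with shock and convulsion latency recorded. Controls received 1% CMC.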

For experiment [28], the system named is Mus musculus. Description: Effect on ethanol-induced sleeping time in CD1 albino mouse assessed as increase in duration of loss of righting reflex at 1 mg/kg, ip preincubated 30 mins before ethanol challenge. Further details: dose 1 mg/kg. Type of experiment: functional, organism-based. Put shortly: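 Male CD-1 mice given drug ip in saline. Ethanol 4 g/kg ip injected 30 min after drug. Duration of loss of righting reflex taken as sleep time, capped at 210 min. Mean of 15-20 mice per group.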

Experiment [29] relates to Mus musculus. Put plainly: Anticonvulsant activity against pentylenetetrazole-induced shock in CD1 albino mouse assessed as absence of shocks at 1 mg/kg, ip preincubated for 30 mins before pentylenetetrazole challenge measured for 30 mins. In kind it is functional, organism-based. Further details: dose 1 mg/kg. Put shortly:
as §7

Experiment [30] has as its system Mus musculus. Put plainly: Anxiolytic activity in CD1 albino mouse at 1 mg/kg, ip after 20 mins by light/dark box test in presence of flumazenil. Type of experiment: functional, organism-based. Further details: dose 1 mg/kg. Put shortly:
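Male CD-1 mice given drug ip in saline, tested in a light/dark box. Number of transfers between compartments and time spent in the illuminated side recorded. Flumazenil given ip at 100 mg/kg as antagonist.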

For `[O-][n+]1nc2c(I)cnn2c2cc(OCc3ccccc3)ccc21`, the Activity was 54.5 in the experiment with Mus musculus [1]; 1.5 in the experiment on Mus musculus [4]; 266.1 s in the experiment with Mus musculus [7]; 380.2 s in the experiment on Mus musculus [9]; 66.9 in the experiment on Mus musculus [10]; 29 in the experiment on Mus musculus [11]. In addition, the Activity is 479.7 s with Mus musculus [12]; 360.8 s with Mus musculus [15]; 354 s in the experiment with Mus musculus [16]; 54.3 in the experiment on Mus musculus [20]; 375 s in the experiment with Mus musculus [21]; 22.7 in the experiment with Mus musculus [22]. Further, the Activity with Mus musculus [23] is 2.2; with Mus musculus [24] it was 28.7; in the experiment on Mus musculus [25] it was 1.7; in the experiment listed under Bos taurus, over 80%. Also, the outcome in the experiment on Mus musculus [2], with Mus musculus [3], in the experiment on Mus musculus [14] and in the experiment with Mus musculus [26] was inactive. Also, the result with Mus musculus [5], in the experiment with Mus musculus [6], in the experiment on Mus musculus [8], with Mus musculus [13], in the experiment with Mus musculus [17] and in the experiment with Mus musculus [19] was Active. Besides, the Ki (usually the dissociation constant of the complex between target and ligand, obtained from inhibition or displacement) in experiment [18] is 1.1 nM.

Consider `CN1C(=O)CN=C(c2ccccc2)c2cc(Cl)ccc21`, for which the outcome in the experiment with Mus musculus [27], in the experiment with Mus musculus [28] and with Mus musculus [29] was Active. The outcome in the experiment with Mus musculus [30] was inactive.
